{"source": "the RNAGym collection of RNA variant scans (doi:10.1002/anie.201605470)", "parents": {"B1": {"name": "Osa-1-4 twister ribozyme (parent)", "chain": "CCGCCUAACACUGCCAAUGCCGGUCCCAAGCCCGGAUAAAAGUGGAGGGGGCGG"}}, "data": [{"variants_of": "B1", "test": "self-cleavage, relative activity (ratio to wild type); higher = more cleavage; co-transcriptional", "method_in_brief": "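The 48 positions downstream of the cleavage site in a 54-nucleotide Oryza sativa twister ribozyme template were synthesised at 97 % wild-type base and 1 % of each other base. The template was transcribed in vitro at 37 °C for 2 h, with self-cleavage allowed during transcription. Reads with or without upstream sequence after deep sequencing marked cleavage status, and relative activity is fraction cleaved normalised to wild type.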", "values": [{"variant": "CCGCCUAACACUGCCAAUGCCGGUCCCAAGCCCUGAUAAAAGUGGAGCGGGCGG", "note": "[G34U G48C]", "self-cleavage": 0.07}, {"variant": "CCGCCUAACACUGCCAAUGCCGGUCCCAAGCCCUGAUAAAAAUGGAGGGGGCGG", "note": "[G34U G42A]", "self-cleavage": 0.13}, {"variant": "CCGCCUAACACUGCCAAUGCCGGUCCCAAGCCCUGAUAAAACUGGAGGGGGCGG", "note": "[G34U G42C]", "self-cleavage": 0.08}, {"variant": "CCGCCUAACACUGCCAAUGCCGGUCCCAAGCCCUGAUAAAAUUGGAGGGGGCGG", "note": "[G34U G42U]", "self-cleavage": 0.07}, {"variant": "CCGCCUAACACUGCCAAUGCCGGUCCCAAGCCCGAAUAAAAGGGGAGGGGGCGG", "note": "[G35A U43G]", "self-cleavage": 0.12}, {"variant": "CCGCCUAACACUGCCAAUGCCGGUCCCAAGCCCGAAUAAAAGAGGAGGGGGCGG", "note": "[G35A U43A]", "self-cleavage": 0.46}, {"variant": "CCGCCUAACACUGCCAAUGCCGGUCCCAAGCCCGAAUAAAAGCGGAGGGGGCGG", "note": "[G35A U43C]", "self-cleavage": 0.41}, {"variant": "CCGCCUAACACUGCCAAUGCCGGUCCCAAGCCCUGAUAAAAGUGGAUGGGGCGG", "note": "[G34U G47U]", "self-cleavage": 0.1}, {"variant": "CCGCCUAACACUGCCAAUGCCGGUCCCAAGCCCUGAUAAAAGUGGAAGGGGCGG", "note": "[G34U G47A]", "self-cleavage": 0.09}, {"variant": "CCGCCUAACACUGCCAAUGCCGGUCCCAAGCCCUGAUAAAAGUGGACGGGGCGG", "note": "[G34U G47C]", "self-cleavage": 0.05}, {"variant": "CCGCCUAACACUGCCAAUGCCGGUCCCAAGCCCUGAUAAAAGUGGAGGGCGCGG", "note": "[G34U G50C]", "self-cleavage": 0.39}, {"variant": "CCGCCUAACACUGCCAAUGCCGGUCCCAAGCCCUGAUAAAAGUGGAGGGUGCGG", "note": "[G34U G50U]", "self-cleavage": 0.73}, {"variant": "CCGCCUAACACUGCCAAUGCCGGUCCCAAGCCCUGAUAAAAGUGGAGGGAGCGG", "note": "[G34U G50A]", "self-cleavage": 0.26}, {"variant": "CCGCCUAACACUGCCAAUGCCGGGCCCAAGCCCUGAUAAAAGUGGAGGGGGCGG", "note": "[G34U U24G]", "self-cleavage": 0.03}, {"variant": "CCGCCUAACACUGCCAAUGCCGGACCCAAGCCCUGAUAAAAGUGGAGGGGGCGG", "note": "[G34U U24A]", "self-cleavage": 0.15}, {"variant": "CCGCCUAACACUGCCAAUGCCGGCCCCAAGCCCUGAUAAAAGUGGAGGGGGCGG", "note": "[G34U U24C]", "self-cleavage": 0.07}, {"variant": "CCGCCUAACACUGCCAAUGCCGGUCCCAAGCCCGAAUAAAACUGGAGGGGGCGG", "note": "[G35A G42C]", "self-cleavage": 0.17}, {"variant": "CCGCCUAACACUGCCAAUGCCGGUCCCAAGCCCGAAUAAAAUUGGAGGGGGCGG", "note": "[G35A G42U]", "self-cleavage": 0.08}, {"variant": "CCGCCUAACACUGCCAAUGCCGGUCCCAAGCCCGAAUAAAAAUGGAGGGGGCGG", "note": "[G35A G42A]", "self-cleavage": 0.44}, {"variant": "CCGCCUAACACUGCCAAUGCCGGUCCCAAGCCCGAAUAAAAGUGCAGGGGGCGG", "note": "[G35A G45C]", "self-cleavage": 0.06}, {"variant": "CCGCCUAACACUGCCAAUGCCGGUCCCAAGCCCGAAUAAAAGUGUAGGGGGCGG", "note": "[G35A G45U]", "self-cleavage": 0.15}, {"variant": "CCGCCUAACACUGCCAAUGCCGGUCCCAAGCCCGAAUAAAAGUGAAGGGGGCGG", "note": "[G35A G45A]", "self-cleavage": 0.31}, {"variant": "CCGCCUAACACUGCCAAUGCCGGUCCCAAGCCCGAAUAAAAGUUGAGGGGGCGG", "note": "[G35A G44U]", "self-cleavage": 0.71}, {"variant": "CCGCCUAACACUGCCAAUGCCGGUCCCAAGCCCGAAUAAAAGUCGAGGGGGCGG", "note": "[G35A G44C]", "self-cleavage": 0.76}, {"variant": "CCGCCUAACACUGCCAAUGCCGGUCCCAAGCCCGAAUAAAAGUAGAGGGGGCGG", "note": "[G35A G44A]", "self-cleavage": 0.8}, {"variant": "CCGCCUAACACUGCCAAUGCCGGUCCCAAGCCCUUAUAAAAGUGGAGGGGGCGG", "note": "[G34U G35U]", "self-cleavage": 0.52}, {"variant": "CCGCCUAACACUGCCAAUGCCGGUCCCAAGCCCUGAAAAAAGUGGAGGGGGCGG", "note": "[G34U U37A]", "self-cleavage": 0.79}, {"variant": "CCGCCUAACACUGCCAAUGCCGGUCCCAAGCCCUGAGAAAAGUGGAGGGGGCGG", "note": "[G34U U37G]", "self-cleavage": 0.87}, {"variant": "CCGCCUAACACUGCCAAUGCCGGUCCCAAGCCCUGACAAAAGUGGAGGGGGCGG", "note": "[G34U U37C]", "self-cleavage": 0.84}, {"variant": "CCGCCUAACACUGCCAAUGCCGGUCCCAAGCCCGAAUAAAAGUGGAGGUGGCGG", "note": "[G35A G49U]", "self-cleavage": 0.16}, {"variant": "CCGCCUAACACUGCCAAUGCCGGUCCCAAGCCCGAAUAAAAGUGGAGGCGGCGG", "note": "[G35A G49C]", "self-cleavage": 0.07}, {"variant": "CCGCCUAACACUGCCAAUGCCGGUCCCAAGCCCGAAUAAAAGUGGAGGAGGCGG", "note": "[G35A G49A]", "self-cleavage": 0.18}, {"variant": "CCGCCUAACACUGCCAAUGCCGGUCCCAAGCCCUGAUAAAAGUAGAGGGGGCGG", "note": "[G34U G44A]", "self-cleavage": 0.55}, {"variant": "CCGCCUAACACUGCCAAUGCCGGUCCCAAGCCCUGAUAAAAGUCGAGGGGGCGG", "note": "[G34U G44C]", "self-cleavage": 0.41}, {"variant": "CCGCCUAACACUGCCAAUGCCGGUCCCAAGCCCUGAUAAAAGUUGAGGGGGCGG", "note": "[G34U G44U]", "self-cleavage": 0.5}, {"variant": "CCGCCUAACACUGCCAAUGCCGGUCCCAAGCCCUGAUAAAAGUGGAGGGGGCGC", "note": "[G34U G54C]", "self-cleavage": 0.57}, {"variant": "CCGCCUAACACUGCCAAUGCCGGUCCCAAGCCCUGAUAAAAGUGGAGGGGGCGU", "note": "[G34U G54U]", "self-cleavage": 0.49}, {"variant": "CCGCCUAACACUGCCAAUGCCGGUCCCAAGCCCUGAUAAAAGUGGAGGGGGCGA", "note": "[G34U G54A]", "self-cleavage": 0.39}, {"variant": "CCGCCUAACACUGCCAAUGCCGGUCCCAAGCCCGAAUAAAAGUGGAGGGGGCGG", "note": "[G35A]", "self-cleavage": 0.9}, {"variant": "CCGCCUAACACUGCCAAUGCCGGUCCCAAGCCCGCAUAAAAGUGGAGGGGGCGG", "note": "[G35C]", "self-cleavage": 0.72}, {"variant": "CCGCCUAACACGGCCAAUGCCGGUCCCAAGCCCUGAUAAAAGUGGAGGGGGCGG", "note": "[G34U U12G]", "self-cleavage": 0.05}, {"variant": "CCGCCUAACACAGCCAAUGCCGGUCCCAAGCCCUGAUAAAAGUGGAGGGGGCGG", "note": "[G34U U12A]", "self-cleavage": 0.14}, {"variant": "CCGCCUAACACCGCCAAUGCCGGUCCCAAGCCCUGAUAAAAGUGGAGGGGGCGG", "note": "[G34U U12C]", "self-cleavage": 0.14}, {"variant": "CCGCCUAACACUGCCAAUGCCGGUCCCAAGCCCUGAUAAAAGUGGAGGAGGCGG", "note": "[G34U G49A]", "self-cleavage": 0.11}, {"variant": "CCGCCUAACACUGCCAAUGCCGGUCCCAAGCCCUGAUAAAAGUGGAGGCGGCGG", "note": "[G34U G49C]", "self-cleavage": 0.06}, {"variant": "CCGCCUAACACUGCCAAUGCCGGUCCCAAGCCCUGAUAAAAGUGGAGGUGGCGG", "note": "[G34U G49U]", "self-cleavage": 0.11}, {"variant": "CCGCCUAACACUGCCAAUGCCGGUCCCAAGCCCUGAUAAAAGUGUAGGGGGCGG", "note": "[G34U G45U]", "self-cleavage": 0.08}, {"variant": "CCGCCUAACACUGCCAAUGCCGGUCCCAAGCCCUGAUAAAAGUGCAGGGGGCGG", "note": "[G34U G45C]", "self-cleavage": 0.05}, {"variant": "CCGCCUAACACUGCCAAUGCCGGUCCCAAGCCCUGAUAAAAGUGAAGGGGGCGG", "note": "[G34U G45A]", "self-cleavage": 0.09}]}]}
